Tests used:
[1] = test system: MCF7; assay: Cytotoxicity against human MCF7 cells after 48 hrs by SRB binding assay; assay type: functional, cell-based; conditions: MCF7, 48 h
How it was run: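 Drug-sensitive MCF-7 cells seeded at ~15% confluency and allowed 24 h recovery. Exposed 48 h to graded concentrations. Survival measured by SRB binding as % decrease versus ethanol-vehicle controls, mean of triplicate wells.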

[2] = Cytotoxicity against Pgp overexpressing human NCI/ADR cells after 48 hrs by SRB binding assay; assay type: functional, cell-based; conditions: NCI/ADR-RES
How it was run: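 NCI/ADR (Pgp-overexpressing) cells seeded at ~15% confluency and allowed 24 h to attach. Exposed 48 h to graded concentrations, as solubility allowed, without vinblastine. Survival measured by sulforhodamine B binding as % decrease in SRB binding versus ethanol-vehicle controls, mean of three wells per condition.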

[3] = Cytotoxicity against human T24 cells after 48 hrs by SRB binding assay; assay type: cell-based; conditions: T-24, 48 h
[4] = Cytotoxicity against MRP1 overexpressing human MCF7/VP cells after 48 hrs by SRB binding assay; assay type: functional, cell-based
How it was run: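 MCF-7/VP (MRP1-expressing, Pgp-negative) cells seeded at ~15% confluency and allowed 24 h to attach. Exposed 48 h to graded concentrations without vincristine. Survival measured by SRB binding versus ethanol controls.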

[5] = Growth inhibition of Pgp deficient MCF7/VP cells expressing MRP1; assay type: functional, cell-based; conditions: Homo sapiens
How it was run: (§1)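 NCI/ADR (Pgp-overexpressing) or MCF-7/VP (MRP1-expressing, Pgp-negative) cells were seeded at about 15% confluency and allowed to attach for 24 h. They were then exposed for 48 h to varying compound concentrations, limited by solubility, without added vinca drug. Survival was read by sulforhodamine B binding against ethanol solvent controls. Each value is the mean of three equally treated wells.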

[6] = Growth inhibition of NCI/ADR cells expressing Pgp/MRP1; assay type: functional, cell-based; conditions: Homo sapiens, NCI/ADR-RES; how it was run: as §1
[7] = test system: MCF7; assay: Growth inhibition of Pgp deficient MCF7 cells expressing MRP1; assay type: functional, cell-based; conditions: Homo sapiens; how it was run: as §1

COc1cccc(CCc2cn(Cc3ccccc3)c3nc(N)nc(C)c23)c1 gave an IC50 [1] of 8 µM, an IC50 [2] of 5.7 µM and an IC50 [3] of 25 µM. For the same molecule, the IC50 [4] was 22 µM.

Cc1nc(N)nc2c1c(CCc1ccccc1)cn2Cc1ccccc1 showed an IC50 [1] of 10.7 µM, an IC50 [2] of 18.2 µM and an IC50 [3] of 12.7 µM. The IC50 [4] was 18.3 µM.

CC[C@]1(O)C[C@H]2CN(CCc3c([nH]c4ccccc34)[C@@](C(=O)OC)(c3cc4c(cc3OC)N(C=O)[C@H]3[C@@](O)(C(=O)OC)[C@H](OC(C)=O)[C@]5(CC)C=CCN6CC[C@]43[C@@H]65)C2)C1 [VINCRISTINE] showed an IC50 [5] of 0.0093 µM, an IC50 [6] of 0.1 µM and an IC50 [7] of 0.0006 µM.
